# Rows were chosen to be rich in hits. Some 1.4% of all compounds tested hit in one or more screens of this group.
# FXIa inh: factor XIa (human) inhibition. P03951. purified FXIa, Boc-Glu-Ala-Arg-AMC fluorogenic substrate. inhibition, % at 5 µM. 0.14% of 220,000 active. AID 798;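 active = inhibition of at least 40%; inactive = inhibition below 40%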;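 note: fluorescence of freed AMC excited at 355 nm; 0% = enzyme without compound and 100% = no enzyme blank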
# hK5 inh: blocks human kallikrein 5 protease activity; Q9Y337; recombinant hK5, fluorogenic AMC substrate cleavage; inhibition, % at 5 µM; 0.59% of 210,000 active;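 active = inhibition of 40% or more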;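 note: 0% = enzyme controls without compound and 100% = no-enzyme blanks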
# Target sequence (Q9Y337 67-293 limits assumed): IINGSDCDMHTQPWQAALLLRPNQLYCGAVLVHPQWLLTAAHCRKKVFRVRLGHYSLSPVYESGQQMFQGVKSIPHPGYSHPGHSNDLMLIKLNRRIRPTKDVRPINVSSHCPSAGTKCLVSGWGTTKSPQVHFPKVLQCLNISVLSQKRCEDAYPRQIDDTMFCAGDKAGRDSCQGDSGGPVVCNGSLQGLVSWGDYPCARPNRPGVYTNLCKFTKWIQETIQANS
# Calpain2 inh: calpain II (pig) inhibition; 0.37% of 220,000 active; inhibition, % at 16 µM; AID 1236; purified calpain II, fluorogenic peptide substrate, 30 min;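 active = inhibition above about 50%, limit read from the data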
# FXIIa inh 1536: factor XIIa (human) inhibition | inhibition, % at 5 µM | P00748 | purified FXIIa, Boc-QGR-AMC fluorogenic substrate, 2 h | AID 800 | 0.3% of 220,000 active; in the data active = inhibition above about 40%;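 note: 0% = enzyme with no compound and 100% = blank without enzyme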
# Furin inh: blocks human furin protease activity; purified furin, fluorogenic substrate cleavage; 0.061% of 220,000 active; P09958; AID 463115; inhibition, % at 20 µM or 30 µM; in the data active = inhibition above about 25%
# thrombin 1536: inhibitors of human thrombin. 0.26% of 220,000 active. inhibition, % at 5 µM. P00734. alpha-thrombin, Boc-VPR-AMC fluorogenic substrate cleavage;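 active = inhibition at or above 40%; inactive = inhibition below 40%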;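 note: 0% = enzyme with no compound and 100% = wells without enzyme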
#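 System: Human alpha-thrombin protein | Medium: pH 7.5 Tris (50 mM) with NaCl 150 mM, Tween 20 0.05% | Times: Enzyme reaction carried out at room temperature | Detection: AMC fluorescence, 355/460 nm | Evaluation: Percent inhibition scaled between no-compound controls and no-enzyme blanks | Benchmarks: Enzyme without compound as high, wells lacking enzyme as low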
# Starred values were filed as active, the others as inactive; i = inactive; x = no result shown.
SMILES,FXIa inh,hK5 inh,Calpain2 inh,FXIIa inh 1536,Furin inh,thrombin 1536
CC1CC(C)CN(CC(=O)NCCc2ccc(S(N)(=O)=O)cc2)C1 (stereo not given),1,-7,5,9,-18,-14
COc1ccc(S(=O)(=O)CCC(=O)Nc2cccc(OC)c2)cc1,0,-2,1,4,-20,-2
O=C(NC1CCCc2ccccc21)C1CCN(S(=O)(=O)c2ccccc2)CC1 (stereo not given),10,7,31,19,-17,18
Cc1ccc([N+](=O)[O-])c(NC2OC(CO)C(O)C2O)c1 (stereo not given),0,x,-22,5,-30,0
CCOc1ccc(S(=O)(=O)N2CCN(C)CC2)c(C)c1C,7,-26,18,20,-23,-1
CCOC(=O)CSc1nnc(-c2ccco2)n1-c1ccc(C)cc1,1,45*,21,2,-30,29
COC(=O)c1ccc(N=CC2=C(O)CC(c3ccccc3)CC2=O)cc1 (stereo not given),-4,-3,-11,2,-16,-7
COc1ccc(-c2cc(C(=O)Nc3c(C)nn(Cc4ccccc4)c3C)no2)cc1,0,-4,-22,12,-14,2
O=C(NCCCN1CCN(CCCNC(=O)c2cc([N+](=O)[O-])ccc2Cl)CC1)c1cc([N+](=O)[O-])ccc1Cl,2,43*,24,5,-16,19
COc1ccccc1NC(=O)CSc1nc2ncccc2[nH]1,-8,-7,-49,3,-17,-3
CCCNC(=O)N1CCN(c2ncccn2)CC1,17,61*,20,19,-23,24
CC(C)C(=O)Nc1cc2c(cc1C(=O)c1ccccc1)OCCO2,1,1,9,19,-15,0
N#Cc1ccsc1NC(=O)CN(Cc1ccccc1)Cc1ccccc1,43*,4,38,10,-1,-5
O=C(C1CCCCC1)N1CCN(c2ccnc3cc(Cl)ccc23)CC1,3,4,13,8,6,-1
COc1nccc(-c2ccc(F)cc2)c1C#N,-3,0,-29,3,-17,-10
CCc1nc2oc3ccccc3c(=O)c2c(=O)n1Cc1ccccc1,0,-7,21,-3,-12,-2
CCC(C(=O)OCC(=O)Nc1ccc(Cl)c(S(=O)(=O)N(C)C)c1)c1ccccc1 (stereo not given),7,-14,59*,5,-4,-6
COc1ccc(CCCc2n[nH]c(=S)n2C)cc1C,30,43*,26,30,-3,9
O=C(c1ccccc1)c1coc2ccc(O)c(CN3CCOCC3)c12,-13,-26,-17,6,-17,-4
COc1ccccc1-n1c2c(cc(C(=O)N3CCC(C)CC3)c1=O)C(=O)CC(C)(C)C2,17,52*,8,38,-1,10
Clc1ccc(-c2nnnn2-c2ccc(Cl)c(Cl)c2)cc1Cl,5,-4,55*,11,-21,2
CCOC(=O)C1=C(Nc2ccc(OC)cc2)OCC1=O,-3,-3,2,4,-10,-2
Cc1ccc(NCc2nnc(SCC(=O)N(Cc3ccccc3)C(C)(C)C)o2)c(C)c1,-7,2,60*,-5,-10,-5
COC(=O)c1sccc1NC(=O)/C=C/c1ccc(Cl)cc1Cl,4,-16,-13,8,-23,-2
CCN1CCN(C(=O)c2cnn3c(C(F)F)cc(-c4ccc(C)cc4)nc23)CC1,-6,8,-250,-3,-9,-5
SMILES,FXIa inh,hK5 inh,Calpain2 inh,FXIIa inh 1536,Furin inh,thrombin 1536
COC(=O)c1c(NC(=O)c2ccc(Br)s2)sc2c1CCC2,27,2,-83,55*,-20,10
COCCN(CCOC)C(=O)COC(=O)c1ccc(Cl)c(S(=O)(=O)N(C)c2ccccc2)c1,-4,-11,2,5,-13,-2
COc1cc(NC(=O)c2nccnc2C(=O)O)cc(OC)c1,4,122*,11,2,-10,16
COC(=O)c1cccc(NC(=O)CSc2ncn[nH]2)c1,44*,-2,7,54*,-24,2
Cn1nc(-c2ccc(Cl)cc2)nc2c(=O)n(C)c(=O)nc1-2,-7,-11,55*,4,-11,-2
Cc1ccc(S(=O)(=O)NC2(C(F)(F)F)NC(=O)N(C)C2=O)cc1 (stereo not given),7,67*,5,22,-18,14
O=C(c1cc2cc(Br)ccc2o1)N1CCOCC1,0,x,-31,11,-15,-1
CN(Cc1cn(C)nc1-c1cccc(Cl)c1)C1CCOCC1,8,12,15,11,1,9
CCOC(=O)c1c(NC(=O)c2cc(C)on2)c2cc([N+](=O)[O-])ccc2n1C,5,2,0,9,-11,1
CCN1C(=O)/C(=C\c2cn(-c3ccccc3)nc2-c2cccnc2)SC1=S,5,6,51*,12,-11,-8
CCOC(=O)C1CCCN(c2c(NCCCN(C)c3ccccc3)c(=O)c2=O)C1 (stereo not given),11,42*,100*,26,-8,22
O=C(Nc1nc(-c2cccc([N+](=O)[O-])c2)cs1)c1cccc([N+](=O)[O-])c1C(=O)O,0,7,-34,21,-23,-11
CC(=O)c1ccc(S(=O)(=O)N2CCCCC2C(=O)O)cc1 (stereo not given),4,0,-3,12,-10,2
CC(=O)Nc1ccccc1C(=O)C(=O)Nc1cccc(C(=O)N2CC(C)CC(C)C2)c1 (stereo not given),1,-2,19,-1,-29,11
COc1ccc(N(CC(=O)NCc2ccc(Cl)cc2)S(=O)(=O)c2ccccc2[N+](=O)[O-])c(OC)c1,102*,23,-12,37,-4,16
Cc1ccc2nc(NC(=O)CSCC(=O)OCC(=O)c3ccc(Br)cc3)sc2c1,7,9,-4,19,-7,92*
COc1ccc(Cl)cc1NC(=S)NNC(=O)C1(C)CC1(Cl)Cl (stereo not given),6,13,15,49*,-7,2
COc1cccc(-c2cc(C(=O)Nc3c(C)nn(Cc4ccccc4)c3C)no2)c1,10,55*,44,10,-4,41*
CCc1nccn1C(=O)c1cnn2c(C(F)F)cc(-c3ccccc3)nc12,11,2,-151,16,-4,76*
O=C(COC(=O)CCC(=O)c1cccs1)Nc1ccccc1[N+](=O)[O-],-1,6,0,3,-25,42*
O=C(NCCc1nnc2ccc(NCc3ccc(Cl)cc3)nn12)c1ccccc1,-2,-14,57*,11,-14,3
CC(C)Cn1c(N)c(C(=O)COC(=O)c2cc(F)cc(F)c2)c(=O)n(C)c1=O,-4,3,40,11,-20,-3
CC1(C)CC(=O)C=C(N=CC2=C(O)CC(C)(C)CC2=O)C1,1,2,-5,1,-12,-2
C/C(=N\NC(=O)Cc1csc(N2CCOCC2)n1)c1ccc(Cl)c(Cl)c1,-4,-3,21,2,-9,-5
O=C(CSc1cccc[n+]1[O-])c1cc(Cl)ccc1Cl,-1,-1,70*,12,-31,0
CCN(CC)CCN1C(=O)c2ccccc2NC1c1ccc(F)cc1 (stereo not given),0,-72,i,4,-35,-3
